Test results from EPA's CvTdb concentration-time database.

How the values were obtained:
rat [1] = assay: amount in urine after dosing (umol); conditions: dosed: tert-amyl methyl ether, 38.4 ppm, inhalation, duration: 4 hr, F344 (Harlan Winkelmann)
human = assay: amount in urine after dosing (umol); conditions: dosed: tert-amyl methyl ether, 38.4 ppm, inhalation, duration: 4 hr
In short: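 A PubMed search, classifier screening and manual review identified published in vivo toxicokinetic studies, which together with two structured collections supplied concentration-versus-time and amount-versus-time points. Points were mostly digitised from plot screenshots with WebPlotDigitizer, otherwise copied from tables. Dose, route, subject details and medium were hand-curated from each paper, and sampling and analytical methods are those of the sources, often unreported.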

Rat [2] = assay: concentration in urine after dosing; conditions: dosed: dibromoacetic acid, 100 mg/kg, oral, Male, F344
Rat [3] = assay: concentration in urine after dosing; conditions: dosed: dibromoacetic acid, 40 mg/kg, oral, Male, F344
Rat [4] = assay: concentration in urine after dosing; conditions: dosed: dibromoacetic acid, 100 mg/kg, oral, Male, F344; remark: listed apart in the source
Rat [5] = assay: concentration in urine after dosing; conditions: dosed: dibromoacetic acid, oral, Male, F344
Rat [6] = assay: concentration in urine after dosing; conditions: dosed: dibromoacetic acid, 40 mg/kg, oral, Male, F344; remark: listed apart in the source
Rat [7] = assay: concentration in plasma after dosing; conditions: dosed: Phenolphthalein, 25 mg/kg, iv, Female, F344
Rat [8] = assay: concentration in plasma after dosing; conditions: dosed: Phenolphthalein, 25 mg/kg, iv, F344
Rat [9] = assay: concentration in plasma after dosing; conditions: 16 h; dosed: Phenolphthalein; 25 mg/kg; iv; Female; F344
Rat [10] = assay: concentration in plasma after dosing; conditions: 4 h; dosed: Phenolphthalein; 25 mg/kg; iv; Male; F344
Rat [11] = assay: concentration in plasma after dosing; conditions: dosed: Phenolphthalein, 25 mg/kg, iv, Female, F344; remark: listed apart in the source
Rat [12] = assay: concentration in plasma after dosing; conditions: dosed: Phenolphthalein, 25 mg/kg, iv, Female, F344; remark: listed apart in the source
Rat [13] = assay: concentration in plasma after dosing; conditions: 3 h; dosed: Phenolphthalein; 25 mg/kg; iv; Male; F344
Rat [14] = assay: concentration in plasma after dosing; conditions: dosed: Phenolphthalein, 25 mg/kg, iv, Female, F344; remark: listed apart in the source
Rat [15] = assay: concentration in plasma after dosing; conditions: dosed: Phenolphthalein, 25 mg/kg, iv, Female, F344; remark: listed apart in the source
Rat [16] = assay: concentration in plasma after dosing; conditions: 3 h; dosed: Phenolphthalein; 25 mg/kg; iv; Male; F344; remark: listed apart in the source
Rat [17] = assay: concentration in plasma after dosing; conditions: 5 min; dosed: Phenolphthalein; 25 mg/kg; iv; Male; F344
Rat [18] = assay: concentration in plasma after dosing; conditions: dosed: Phenolphthalein, 25 mg/kg, iv, Male, F344
Rat [19] = assay: concentration in plasma after dosing; conditions: dosed: Phenolphthalein, 25 mg/kg, iv, Female, F344; remark: listed apart in the source
Rat [20] = assay: concentration in plasma after dosing; conditions: dosed: Phenolphthalein, 25 mg/kg, iv, Female, F344; remark: listed apart in the source
Rat [21] = assay: concentration in plasma after dosing; conditions: 16 h; dosed: Phenolphthalein; 25 mg/kg; iv; Female; F344; remark: listed apart in the source
Rat [22] = assay: concentration in plasma after dosing; conditions: 2.5 min; dosed: Phenolphthalein; 25 mg/kg; iv; Male; F344
Rat [23] = assay: concentration in plasma after dosing; conditions: dosed: Phenolphthalein, 25 mg/kg, iv, Female, F344; remark: listed apart in the source
Rat [24] = assay: concentration in plasma after dosing; conditions: 2.5 min; dosed: Phenolphthalein; 25 mg/kg; iv; Male; F344; remark: listed apart in the source
Rat [25] = assay: concentration in plasma after dosing; conditions: dosed: Phenolphthalein, 25 mg/kg, iv, Female, F344; remark: listed apart in the source
Rat [26] = assay: concentration in plasma after dosing; conditions: 5 min; dosed: Phenolphthalein; 25 mg/kg; iv; Male; F344; remark: listed apart in the source
Rat [27] = assay: concentration in plasma after dosing; conditions: dosed: Phenolphthalein, 25 mg/kg, iv, Female, F344; remark: listed apart in the source
Rat [28] = assay: concentration in plasma after dosing; conditions: dosed: Phenolphthalein, 25 mg/kg, iv, Male, F344; remark: listed apart in the source
Rat [29] = assay: concentration in plasma after dosing; conditions: dosed: Phenolphthalein, 25 mg/kg, iv, Male, F344; remark: listed apart in the source
Rat [30] = assay: concentration in plasma after dosing; conditions: dosed: Phenolphthalein, 25 mg/kg, iv, Female, F344; remark: listed apart in the source
Rat [31] = assay: concentration in plasma after dosing; conditions: dosed: Phenolphthalein, 25 mg/kg, iv, Female, F344; remark: listed apart in the source
Rat [32] = assay: concentration in plasma after dosing; conditions: dosed: Phenolphthalein, 25 mg/kg, iv, Male, F344; remark: listed apart in the source
Rat [33] = assay: concentration in plasma after dosing; conditions: 1 h; dosed: Phenolphthalein; 25 mg/kg; iv; Male; F344
Rat [34] = assay: concentration in plasma after dosing; conditions: 5 h; dosed: Phenolphthalein; 25 mg/kg; iv; Male; F344
Rat [35] = assay: concentration in plasma after dosing; conditions: 5 h; dosed: Phenolphthalein; 25 mg/kg; iv; Male; F344; remark: listed apart in the source
Rat [36] = assay: concentration in plasma after dosing; conditions: dosed: Phenolphthalein, 25 mg/kg, iv, Female, F344; remark: listed apart in the source
Rat [37] = assay: concentration in plasma after dosing; conditions: dosed: Phenolphthalein, 25 mg/kg, iv, Female, F344; remark: listed apart in the source

CC(C)(O)CC(=O)O [3-hydroxy-3-methyl butyrate]
rat [1]
Conditions | amount in urine
6.001 h | 0.652
12.07 h | 0.695
18.1 h | 0.787
24.1 h | 0.425
30 h | 0.178
36.09 h | 0.517
42.12 h | 0.736
48.11 h | 0.23

CC(C)(O)CC(=O)O [3-hydroxy-3-methyl-butyrate]
human
Conditions | amount in urine
6.255 h | 52.2
12.14 h | 81.7
18.19 h | 45.7
24.05 h | 43.6
30.19 h | 32.9
36.26 h | 24.2
42.12 h | 11.1
48.2 h | 19.7
305 s | 19.7

O=C(O)C(=O)O [Oxalic acid]
concentration in urine [ng/mL]
Conditions | 0 h | 2 h | 4 h | 8 h | 24 h | 48 h
Rat [2] | 63600 | 78100 | 108000 | 98200 | 103000 | 224000
Rat [3] | 63000 | – | – | 71100 | 99300 | 133000
Rat [4] | 53400 | – | 133000 | – | 68000 | 72600
Rat [6] | 63800 | 26200 | – | – | 88700 | 130000

concentration in urine [ng/mL], Rat [5]
Conditions | 0 h | 4 h | 8 h | 24 h | 48 h
40 mg/kg | 74600 | 52700 | 63500 | 89100 | 116000
100 mg/kg | 64800 | 105000 | – | 108000 | 154000

O=C1OC(c2ccc(O)cc2)(c2ccc(O)cc2)c2ccccc21 [Phenolphthalein]
Conditions | concentration in plasma [ng/mL]
Rat [7], 1 h | 841
Rat [7], 6 h | 290
Rat [11], 2 h | 261
Rat [11], 8 h | 43.2
Rat [12], 5 h | 56.9
Rat [12], 10 h | 70.2
Rat [14], 2.5 min | 167000
Rat [14], 20 h | 17.4
Rat [15], 5 min | 5180
Rat [15], 24 h | 69.4
Rat [18], 1 h | 2380
Rat [18], 6 h | 199
Rat [19], 3 h | 153
Rat [19], 12 h | 26.7
Rat [20], 2 h | 261
Rat [20], 8 h | 46.7
Rat [23], 5 h | 58.5
Rat [23], 10 h | 17.4
Rat [25], 2.5 min | 164000
Rat [25], 20 h | 22
Rat [27], 4 h | 127
Rat [27], 7 h | 36.5
Rat [28], 2 h | 662
Rat [28], 8 h | 83.6
Rat [29], 2 h | 636
Rat [29], 8 h | 110
Rat [30], 5 min | 52100
Rat [30], 24 h | 23
Rat [31], 4 h | 47.5
Rat [31], 7 h | 15.5
Rat [32], 4 h | 366
Rat [32], 7 h | 63
Rat [36], 1 h | 1400
Rat [36], 6 h | 392
Rat [37], 3 h | 336
Rat [37], 12 h | 96

concentration in plasma [ng/mL], Rat [8]
Conditions | Female | Male
1 h | 1090 | 1790
2 h | 259 | 592
2.5 min | 115000 | 195000
3 h | 290 | 43.2
4 h | 173 | 317
5 h | 105 | 691
5 min | 52300 | 51000
6 h | 89.9 | 59.4
7 h | 56.9 | 248
8 h | 32.4 | 274
10 h | 45.5 | 42.3
12 h | 98.5 | –
16 h | 120 | 20.2
20 h | 18.6 | –
24 h | 60.2 | –

Conditions | concentration in plasma [ng/mL]
Rat [9] | 24.5
Rat [10] | 25.1
Rat [13] | 94.5
Rat [16] | 561
Rat [17] | 58500
Rat [21] | 20.3
Rat [22] | 216000
Rat [24] | 219000
Rat [26] | 58300
Rat [33] | 1990
Rat [34] | 19.1
Rat [35] | 552
